Laboratory results: ChEMBL document CHEMBL1129791, “Antipsoriatic anthrones with modulated redox properties. 3. 10-thio-substituted 1,8-dihydroxy-9(10H)-anthracenones as inhibitors of keratinocyte growth, 5-lipoxygenase, and the formation of 12(S)-HETE in mouse epidermis” (J Med Chem, 1996)

Key:
[1] = molecular target: T1, Polyunsaturated fatty acid lipoxygenase ALOX12 (Mus musculus, UniProt P39655); assay: Tested for inhibition of 12-LO (12-lipoxygenase) as an inhibitor of 12(S)-HETE biosynthesis in mouse epidermal homogenates
T1 sequence (P39655 whole entry): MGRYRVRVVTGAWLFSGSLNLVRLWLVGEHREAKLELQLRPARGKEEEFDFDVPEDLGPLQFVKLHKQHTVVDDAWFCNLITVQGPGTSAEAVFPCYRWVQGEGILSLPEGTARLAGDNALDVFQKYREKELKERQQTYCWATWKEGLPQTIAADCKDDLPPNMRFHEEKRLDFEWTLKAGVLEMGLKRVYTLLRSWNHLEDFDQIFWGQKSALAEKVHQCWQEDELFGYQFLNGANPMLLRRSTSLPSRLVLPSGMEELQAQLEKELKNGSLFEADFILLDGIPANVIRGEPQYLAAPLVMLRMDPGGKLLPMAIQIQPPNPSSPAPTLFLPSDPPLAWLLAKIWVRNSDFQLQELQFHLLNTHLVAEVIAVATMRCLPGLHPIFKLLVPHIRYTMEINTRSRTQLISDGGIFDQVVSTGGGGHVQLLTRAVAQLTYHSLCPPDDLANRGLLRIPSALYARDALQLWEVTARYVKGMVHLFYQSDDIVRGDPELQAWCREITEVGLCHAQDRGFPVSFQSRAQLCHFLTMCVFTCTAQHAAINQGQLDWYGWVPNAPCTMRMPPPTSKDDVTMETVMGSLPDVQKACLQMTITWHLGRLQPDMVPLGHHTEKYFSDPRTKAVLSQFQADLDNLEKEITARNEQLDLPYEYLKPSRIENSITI

[2] = Acidity constant in aqueous solution was determined; format: ADME
How it was run: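 UV absorption spectra recorded in buffer solutions spanning pH 2.5–12.0, with measured pH values corrected where needed. Absorbance at pH 2.5 was taken as the neutral species and at pH 12.0 as the fully deprotonated species. pKa was obtained from titration curves of absorbance at suitable wavelengths.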

HaCaT [3] = assay: Compound was tested for activity of LDH(mU) release in HaCat cells after treatment with 2 uM compound; format: functional, Homo sapiens
How it was run: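 Human HaCaT keratinocytes exposed to 2 µM compound for 4 h at 37 °C. Extracellular LDH measured by UV method with pyruvate and NADH, expressed as mU/mL. Vehicle controls run in parallel; N = 3.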

[4] = Deoxyribose degradation (DD) as umol of malondialdehyde/mmol of deoxyribose released by 75 uM; format: functional
How it was run: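 Deoxyribose degradation run in 30 mM KH2PO4-KOH buffer, pH 7.4, with 75 µM compound. Incubated 2 h at 37 °C in shaking water bath. TBA-reactive material read at 532 nm and expressed as µmol malondialdehyde per mmol deoxyribose.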

[5] = Half life in ethanol at 25 degrees celsius was determined; format: ADME
HaCaT [6] = assay: Tested for antiproliferative activity against HaCaT cells; format: functional, cell-based; details: Homo sapiens
How it was run: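 HaCaT keratinocytes treated for 48 h. Dispersed cells counted by phase-contrast microscopy. Inhibition = (1 − test/control) × 100, using test N = 3 and control N = 6-8.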

[7] = molecular target: T2, Arachidonate 5-lipoxygenase (Bos taurus, UniProt Q9BEG3); assay: Tested for inhibition of 5-lipoxygenase as inhibition of 5-HETE and LTB4 biosynthesis in bovine PMNL
T2 sequence (Q9BEG3 whole entry): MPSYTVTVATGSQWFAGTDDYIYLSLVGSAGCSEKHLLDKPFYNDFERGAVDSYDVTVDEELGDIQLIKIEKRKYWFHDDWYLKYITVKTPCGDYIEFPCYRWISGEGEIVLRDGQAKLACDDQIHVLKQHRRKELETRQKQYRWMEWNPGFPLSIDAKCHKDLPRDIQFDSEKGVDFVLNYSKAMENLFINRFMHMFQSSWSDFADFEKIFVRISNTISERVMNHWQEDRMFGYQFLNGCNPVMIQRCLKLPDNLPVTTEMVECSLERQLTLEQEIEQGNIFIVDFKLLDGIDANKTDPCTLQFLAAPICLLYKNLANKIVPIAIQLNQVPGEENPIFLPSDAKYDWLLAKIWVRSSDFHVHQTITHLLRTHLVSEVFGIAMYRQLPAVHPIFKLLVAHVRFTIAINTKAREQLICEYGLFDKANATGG

[8] = Half life in DMSO at 25 degrees celsius was determined; format: ADME
[9] = half life in DMSO at 25 degrees celsius; format: ADME
[10] = half life in ethanol at 25 degrees celsius; format: ADME

| SMILES | IC50 [1] | pKa [2] | LDH (HaCaT [3]) | DD [4] | half-life [5] | IC50 (HaCaT [6]) | IC50 [7] | half-life [8] | half-life [9] | half-life [10] |
| --- | --- | --- | --- | --- | --- | --- | --- | --- | --- | --- |
| Nc1ccccc1SC1c2cccc(O)c2C(=O)c2c(O)cccc21 | 6 µM | 8.4 | 255 mU/mL | 4.76 | 20 h | 0.1 µM | 2 µM | 26 h | – | – |
| O=C1c2c(O)cccc2C(SCCCc2ccccc2)c2cccc(O)c21 | – | – | – | 2.71 | – | > 5 µM | – | – | – | – |
| O=C1c2c(O)cccc2C(SCCc2ccccc2)c2cccc(O)c21 | > 30 µM | – | – | 2.78 | – | 4.7 µM | 30 µM | – | 4 h | 3 h |
| O=C1c2c(O)cccc2C(SCc2ccccc2)c2cccc(O)c21 | 30 µM | – | – | 3.74 | – | 1.4 µM | > 30 µM | – | – | – |
| CCCCOC(=O)CCSC1c2cccc(O)c2C(=O)c2c(O)cccc21 | 30 µM | 5.7 | – | 5.38 | 2 h | 2.3 µM | 30 µM | 11 h | – | – |
| O=C1c2c(O)cccc2C(Sc2ccccc2)c2cccc(O)c21 | 30 µM | 5.4 | – | 4.13 | 12 h | 3.7 µM | 8 µM | 28 h | – | – |
| COc1ccc(CSC2c3cccc(O)c3C(=O)c3c(O)cccc32)cc1 | 30 µM | 6.1 | – | 5.01 | 5 h | 3 µM | > 30 µM | 23 h | – | – |
| CCOC(=O)CSC1c2cccc(O)c2C(=O)c2c(O)cccc21 | > 30 µM | – | – | 4.51 | – | 4.5 µM | > 30 µM | – | – | – |
| COc1ccc(SC2c3cccc(O)c3C(=O)c3c(O)cccc32)cc1 | 30 µM | 7.9 | 137 mU/mL | 1.59 | 21 h | 1.7 µM | 3 µM | 32 h | – | – |
| COC(=O)CSC1c2cccc(O)c2C(=O)c2c(O)cccc21 | > 30 µM | – | – | 4.89 | – | 1.9 µM | 13 µM | – | – | – |
| CC(SC1c2cccc(O)c2C(=O)c2c(O)cccc21)C(=O)O (stereo not given) | 15 µM | – | – | 9.34 | – | 0.2 µM | > 30 µM | – | – | – |
| O=C1c2c(O)cccc2C(SCCO)c2cccc(O)c21 | > 30 µM | – | 136 mU/mL | 2.49 | – | 1.2 µM | 2 µM | – | – | – |
| O=C1c2c(O)cccc2C(SCCCS)c2cccc(O)c21 | 30 µM | – | 369 mU/mL | 4.09 | – | 0.8 µM | > 30 µM | – | – | – |
| O=C1c2c(O)cccc2C(SCC(O)CO)c2cccc(O)c21 (stereo not given) | > 30 µM | – | – | 2.45 | – | 1.7 µM | 9 µM | – | – | – |
| COc1ccccc1SC1c2cccc(O)c2C(=O)c2c(O)cccc21 | 3 µM | – | – | 4.33 | – | 4.2 µM | 6 µM | – | – | – |
| COc1cccc(SC2c3cccc(O)c3C(=O)c3c(O)cccc32)c1 | 30 µM | – | – | 4.29 | – | 1.8 µM | – | – | – | – |
| O=C(O)CSC1c2cccc(O)c2C(=O)c2c(O)cccc21 | 30 µM | – | – | 6.12 | – | > 5 µM | > 30 µM | – | – | – |
| Nc1ccc(SC2c3cccc(O)c3C(=O)c3c(O)cccc32)cc1 | > 30 µM | – | 184 mU/mL | 1.49 | – | 0.9 µM | 7 µM | – | – | – |
| O=C1c2c(O)cccc2C(Sc2ccc(O)cc2)c2cccc(O)c21 | 3 µM | 6.2 | 148 mU/mL | 3.61 | 34 h | 0.1 µM | 2 µM | 55 h | – | – |
| CCCCOC(=O)CSC1c2cccc(O)c2C(=O)c2c(O)cccc21 | 30 µM | – | – | 4.19 | – | 2.1 µM | > 30 µM | – | – | – |
| CCCSC1c2cccc(O)c2C(=O)c2c(O)cccc21 | > 30 µM | – | 117 mU/mL | 2.81 | – | 1.2 µM | > 30 µM | – | – | – |
| COC(=O)CCSC1c2cccc(O)c2C(=O)c2c(O)cccc21 | 27 µM | – | 133 mU/mL | 5.25 | – | 1.1 µM | 15 µM | – | – | – |
| CCSC1c2cccc(O)c2C(=O)c2c(O)cccc21 | > 30 µM | – | – | 4.23 | – | 1.4 µM | > 30 µM | – | – | – |
| NC(CSC1c2cccc(O)c2C(=O)c2c(O)cccc21)C(=O)O (stereo not given) | 30 µM | – | – | 2.33 | – | > 5 µM | > 30 µM | – | – | – |
| O=C1c2c(O)cccc2C(Sc2ccccc2O)c2cccc(O)c21 | 30 µM | – | 174 mU/mL | 3.7 | – | 1.7 µM | 5 µM | – | – | – |
| CCOC(=O)CCSC1c2cccc(O)c2C(=O)c2c(O)cccc21 | 30 µM | – | 124 mU/mL | 5.52 | – | 1.6 µM | > 30 µM | – | – | – |
| O=C(O)CCSC1c2cccc(O)c2C(=O)c2c(O)cccc21 | 30 µM | – | – | 6.34 | – | 1.9 µM | 2 µM | – | – | – |
